For one assay, the target named is FAK (Homo sapiens, UniProt Q05397). Description: Surface plasmon resonance. Type of assay: binding. In short, it runs like this:
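Biacore S200 at 25°C, with running buffer 1% DMSO/1x PBS-P+ (filtered, degassed) at 30 μL/min. FAK at 20 μg/mL in 10 mM sodium acetate pH 5.0 was amine-coupled to a CM5 chip, targeting 5000 RU, with unmodified flow cell 1 as reference. Peptide analyte: ≥5 concentrations (100 nM–100 μM) plus a repeat and a blank, multi-cycle. Association 180 s, dissociation 600 s. Regeneration with 10 mM glycine pH 2.5 for 30 s. KD from 1:1 Langmuir fit.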

The test system of assay [1] is MDA-MB-231 cells. The assay can be described thus: qPCR gene expression. To be noted: for expression of NANOG target genes (FABP5, POSTN, NRP2, PIN1, TAGLN) / expression of epithelial cell markers cytokeratin 18 and 19 (KRT18 and KRT19): MDA-MB-231, 7 days of treatment, n=3; for expression of NANOG target genes (FABP5, POSTN, NRP2, PIN1, TAGLN): compared to vehicle or aScr-pep. Type of assay: cell-based. In short, it runs like this: (§1)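 Cells were treated for 7 days with test peptide, cytosolic-tail peptide alone, scrambled peptide or vehicle, then analysed by real-time qPCR for NANOG-regulated and keratin genes. CT values were normalized to GAPDH, and dissociation curves checked primer fidelity. n=3 independent experiments, each in technical triplicate; one-way ANOVA.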
On the technique in general: Quantitative PCR measures a nucleic acid by following its amplification.

In the next assay the target is NANOG (Homo sapiens, UniProt Q9H9S0). The assay can be described thus: Surface plasmon resonance. It counts as binding. The method, boiled down: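 Purified active NANOG at 50 μg/mL in 10 mM sodium acetate pH 4.5 was amine-coupled (EDC/NHS, ethanolamine block) to a CM5 chip, targeting 5000 RU, with an unmodified reference cell. Runs used Biacore S200 at 25°C, 1% DMSO/1x PBS-P+ at 30 μL/min. Peptide series: ≥5 concentrations, 100 nM–100 μM, plus repeat and zero. Association 180 s, dissociation 600 s, glycine pH 2.5 regeneration. KD by 1:1 Langmuir kinetics.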

Assay [2] relates to MDA-MB-231 cells. The assay can be described thus: CellTiter-Glo proliferation. Type of assay: cell-based. Particulars: MDA-MB-231, increasing concentrations, 72 h. In short, it runs like this: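 MDA-MB-231 cells, grown in DMEM with 1 mM sodium pyruvate and 10% heat-inactivated FCS at 37°C and 5% CO₂, were seeded at 1,000 cells/well. They were exposed for 72 h to Antp peptide alone, test peptide or vehicle (1% DMSO in PBS). Cells were lysed with CellTiter-Glo at day 0 and at 72 h, shaken 10 min in the dark, and luminescence was read. Fold change = 72 h value / day 0 value per group.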

The subject of another assay is HCC70. The assay can be described thus: Tumorsphere-initiation frequency, extreme limiting-dilution assay. It counts as cell-based. Particulars: HCC70, ELDA, compared to aScr-pep. The method, boiled down: (§2)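 Cells were treated with vehicle, Antp alone, Antp-tagged scrambled peptide or test peptide. They were plated in duplicate rows at serial dilutions of 1–20 cells/well, one 96-well plate per condition. Medium was serum-free DMEM with 20 ng/ml bFGF, 10 ng/ml EGF, 2% B27 and 10 μg/ml insulin. After 2 weeks, wells were scored sphere-positive or negative by phase-contrast microscopy. Stem-cell frequency was computed by extreme limiting dilution analysis.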

For the next assay, the system named is MCF7. The assay is described as above. Particulars: MCF7 luminal breast cancer cell line, ELDA, aScr-pep vs aCx26-pep. Type of assay: cell-based. In short, it runs like this: as §2
Another assay relates to MDA-MB-468. The description is as above. It counts as cell-based. To be noted: MDA-MB-468, ELDA, compared to aScr-pep. The method, boiled down:
as §2

The subject of assay [3] is HCC70 cells. The assay can be described thus: qPCR gene expression. To be noted: HCC70, 10 μM, 7 day treatment, compared to aScr-pep. It counts as cell-based. In short, it runs like this: as §1
For assay [4], the system named is HCC70 cells. The assay can be described thus: Subcellular fractionation and immunoblotting for FAK and NANOG. It counts as cell-based. To be noted: HCC70, 10 μM, 48 h, immunoblot. The method, boiled down:
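15×10⁶ HCC70 cells per 15 cm dish were treated 48 h with 10 μM peptide or 1% DMSO vehicle. A commercial kit gave membrane, cytoplasmic and nuclear fractions. 25 μg per fraction was run on 12% SDS-PAGE and transferred to PVDF. Blots were probed for FAK and NANOG, with HRP secondary 3 h at room temperature. Rhodamine anti-actin and Lamin A/C served as loading controls.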
A general note: In western blotting, separated proteins are transferred to a membrane and probed.

In assay [5] the test system is MCF7 luminal breast cancer cells. Description: qPCR gene expression. Type of assay: cell-based. Particulars: MCF7, 7 days of treatment, n=3. In short, it runs like this: as §1
Assay [6] relates to MDA-MB-231 luciferase-expressing tumors. It counts as in vivo, NSG mice. To be noted: endpoint tumors. In short, it runs like this: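 MDA-MB-231 cells were made luciferase-expressing by lentivirus and puromycin-selected. 1×10⁶ cells went into the right subcutaneous flank of 6-week-old female NSG mice. At palpability, mice were randomized to 50 μl intratumoral 0.1 mM peptide or vehicle (1% DMSO) every other day for 20 days. Weekly IVIS: D-luciferin 150 mg/kg IP under isoflurane, total flux. Excised tumors were fixed 3 days in 4% PFA, then sectioned and stained (H&E: 7–8 mice/group; IF: 3–4 mice/group, 3 images/mouse). One-way ANOVA.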

The subject of the next assay is MDA-MB-231. Description: Tumorsphere-initiation frequency, extreme limiting-dilution assay. Type of assay: cell-based. Particulars: MDA-MB-231, ELDA, compared to aScr-pep. The method, boiled down: as §2
The mark [7] stands for this setting: SPR, 25°C, 1% DMSO/1x PBS-P+, 1:1 Langmuir, range given in words.
Setting [8] is: MDA-MB-231, 10 μM, 7 day treatment, compared to aScr-pep.
The mark [9] stands for this setting: immunofluorescence, 3–4 mice per group.

Ends that are not written are not given here.

FAK, sequence (Q05397 whole entry): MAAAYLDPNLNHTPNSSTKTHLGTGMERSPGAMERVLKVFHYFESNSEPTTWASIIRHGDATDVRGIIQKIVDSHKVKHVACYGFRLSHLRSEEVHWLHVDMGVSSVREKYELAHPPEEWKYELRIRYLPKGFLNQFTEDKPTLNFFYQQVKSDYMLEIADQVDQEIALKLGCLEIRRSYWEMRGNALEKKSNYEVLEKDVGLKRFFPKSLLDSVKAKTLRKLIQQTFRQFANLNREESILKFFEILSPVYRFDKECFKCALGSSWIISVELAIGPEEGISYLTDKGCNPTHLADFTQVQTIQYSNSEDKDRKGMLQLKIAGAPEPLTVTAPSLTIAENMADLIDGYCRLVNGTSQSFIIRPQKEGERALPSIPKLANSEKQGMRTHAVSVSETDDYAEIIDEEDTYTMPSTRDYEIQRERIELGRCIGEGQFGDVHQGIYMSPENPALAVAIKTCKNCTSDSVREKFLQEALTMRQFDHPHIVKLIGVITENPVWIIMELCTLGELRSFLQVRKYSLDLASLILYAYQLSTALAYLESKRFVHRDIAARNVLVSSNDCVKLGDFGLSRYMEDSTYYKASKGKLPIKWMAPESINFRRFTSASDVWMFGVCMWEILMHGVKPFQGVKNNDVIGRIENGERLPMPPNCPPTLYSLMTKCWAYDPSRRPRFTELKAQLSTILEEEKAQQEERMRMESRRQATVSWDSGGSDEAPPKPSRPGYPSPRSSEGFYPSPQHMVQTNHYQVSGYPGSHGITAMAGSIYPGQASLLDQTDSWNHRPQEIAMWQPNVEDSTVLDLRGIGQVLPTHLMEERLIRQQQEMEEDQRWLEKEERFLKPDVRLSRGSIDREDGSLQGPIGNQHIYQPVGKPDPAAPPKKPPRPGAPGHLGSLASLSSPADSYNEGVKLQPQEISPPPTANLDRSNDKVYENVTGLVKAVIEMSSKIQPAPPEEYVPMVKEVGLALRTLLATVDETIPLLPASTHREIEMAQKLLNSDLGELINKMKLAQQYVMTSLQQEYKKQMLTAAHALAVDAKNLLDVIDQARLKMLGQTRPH
NANOG, sequence (Q9H9S0 whole entry): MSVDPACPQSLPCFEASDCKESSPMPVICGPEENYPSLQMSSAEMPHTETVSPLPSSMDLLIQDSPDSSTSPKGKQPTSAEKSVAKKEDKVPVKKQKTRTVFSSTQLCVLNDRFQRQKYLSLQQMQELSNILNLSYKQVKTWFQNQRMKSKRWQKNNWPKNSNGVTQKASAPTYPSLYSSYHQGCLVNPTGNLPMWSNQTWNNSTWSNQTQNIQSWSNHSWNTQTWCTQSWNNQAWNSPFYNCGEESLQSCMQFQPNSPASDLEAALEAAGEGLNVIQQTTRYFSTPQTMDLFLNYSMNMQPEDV

In the case of “Cx26 cytosolic tail: peptide fragment of the Cx26 cytosolic (C-terminal) tail, 11 amino acids (RYCSGKSKKPV-NH2)”, in the assay with FAK (setting [7]), the “dissociation constant (KD) with FAK” value is “micromolar”. Moreover, in the assay with MDA-MB-231 cells [1], the “expression of NANOG target genes (FABP5, POSTN, NRP2, PIN1, TAGLN)” value is reported as “no significant differences”; the “expression of epithelial cell markers cytokeratin 18 and 19 (KRT18 and KRT19)” value is reported as “no significant differences”. For the same substance, the “dissociation constant (KD) with NANOG” value with NANOG (setting [7]) is “nanomolar”.

As for RYCSG, on FAK, the “binding to FAK by SPR (result in words)” value was “sufficient for binding”. Also, on NANOG, the “binding to NANOG by SPR (result in words)” value is on record as “sufficient for binding”.

With “aCx26-pep: peptide containing the Cx26 cytosolic tail sequence tagged with an antennapedia (Antp) leader sequence (RQIKIWFQNRRMKWKKRYCSGKSKKPV-NH2)”, in the assay with FAK, the “binding to FAK by SPR (result in words)” value is on record as “did not significantly alter”. In addition, in the assay with MDA-MB-231 cells [2], the “cell proliferation (CellTiter-Glo)” value is given as “not significantly affected”. The tumorsphere frequency result in the assay on HCC70 is “significantly decreased”. Moreover, in the assay on MCF7, the tumorsphere frequency result was “no significant difference”. For the same substance, the tumorsphere frequency entry with MDA-MB-468 was “significantly decreased”. In addition, in the assay with HCC70 cells [3], the “Oct4 mRNA levels” value is recorded as “significant decrease” and the Sox2 levels result is on record as “did not observe a change”. Moreover, in the assay on MDA-MB-231 cells [1] (setting [8]), the “Oct4 mRNA levels” value is reported as “significant decrease” and the Sox2 levels result is “did not observe a change”. In addition, in the assay on MDA-MB-231 cells [1], the “expression of NANOG target genes (FABP5, POSTN, NRP2, PIN1, TAGLN)” value is given as “significantly decreased”; the “expression of epithelial cell markers cytokeratin 18 and 19 (KRT18 and KRT19)” value is “significantly increased”. Further, in the assay with HCC70 cells [4], the “FAK level in the nuclear fraction” value is “dramatic decreases” and the “NANOG level in the nuclear fraction” value is “dramatic decreases”. For the same substance, the “binding to NANOG by SPR (result in words)” value with NANOG is on record as “did not significantly alter”. In assay [5], the “NANOG target gene expression” value is recorded as “did not significantly change” and the cytokeratin gene expression result is reported as “did not significantly change”. Besides, in assay [6] (setting [9]), the “Ki67 staining (proliferation marker)” value is reported as “decreased”, the “cleaved caspase 3 staining” value is “increased” and the “vimentin staining (EMT marker)” value was “decreased”. In addition, the “percent tumor viability (H&E)” value in [6] (vs vehicle or aScr-pep, 7–8 mice per group) is “significantly decreased”. For the same substance, the tumorsphere frequency entry in the assay with MDA-MB-231 is reported as “significantly decreased”.

The values are drawn from publication PMC10840808 (Molecular cancer therapeutics, 2024).
